About 1,100 (0.33%) of roughly 330,000 compounds were called active. Shown is part of a subset that was picked to be rich in actives. Values without a mark were called inactive.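 The calls were made as follows: active = at 10 µM dose, activation of 40% or more, normalized to positive control; inactive = the rest.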

The nature of this experiment: activators of apoptotic CHOP UPR arm, primary screen, cell-based, CHO-CHOP luciferase reporter, luminescence, uHTS (AID 449763).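 Also: 100% = tunicamycin at 10 µg/mL and 0% = DMSO alone.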 The conditions noted are these: at 10 µM, stronger effect = higher value, percent of tunicamycin response over DMSO baseline. In short, it runs like this: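 System: CHO-CHOP luciferase reporter cell line; amount: 500 cells/well; buffer or medium: F12 medium containing 10% fetal bovine serum; incubation: 6 h compound exposure at 37 °C after overnight seeding; measured by: luciferase luminescence after 10 min with Steady-Glo reagent; evaluation: % reporter activation, DMSO baseline versus tunicamycin full activation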
Regarding `CCc1noc(C)c1C(=O)NNC(=O)c1ccc(F)cc1`, the activation was -0.408%. For `COC(=O)C1CCN(C(=O)COC(=O)c2cc(S(=O)(=O)N3CCOCC3)ccc2C)CC1`, the activation is 0.025%. Regarding `O=C(COC(=O)CN1C(=O)C2CCCCC2C1=O)Nc1ccc(F)c(F)c1F` (centres undefined), the activation was 1.69%.

On to `Cc1nn(CC#N)c(=O)n1N(C)c1ncc(C(F)(F)F)cc1Cl`, for which the activation was -1.47%. Consider `O=C(NCCCCO)C(F)(F)C(F)(F)C(F)(F)C(=O)NCCCCO`, for which the activation was 2.68%. Turning to `CCOC(=O)c1c(NC(=O)CCCN2CCOCC2)sc2c1CC(C)(C)OC2`, the activation is -2.37%. To `N#Cc1cccc(NC(=O)COC(=O)c2ccccc2C(=O)c2ccc(Cl)c([N+](=O)[O-])c2)c1` belongs 105% (active); to `CCCCCCC(=O)N(O)C1CC(=O)N(c2ccccc2)C1=O` (centres undefined), 1.5%. Consider `CCOC(=O)Nc1sc(C(=O)N(C)C)c(C)c1C(=O)OCC`, for which the activation was -4.31%.

For `COC(=O)c1ccc(C(=O)Nc2cc(Cl)ccc2Cl)cc1NC(=O)c1ccccc1C`, the activation was 49.7% (active). On to `Cc1[nH]n(-c2ccccc2)c(=O)c1CCOC(=O)c1ccc(C(F)(F)F)cc1`, for which the activation is -0.83%.

For `Cc1ccc(Nc2nc(N)nc(CN3CCN(Cc4ccccc4)CC3)n2)cc1Cl`, the activation was 0.453%. Turning to `O=C(CSc1nc2ccccc2c(=O)n1CCCO)NC1CC1`, the activation is 1.02%.

As for `O=C(NC1CCN(Cc2ccccc2)CC1)c1ccc(Oc2cc(Cl)cc(Cl)c2)o1`, the activation is 0.679%. In the case of `Cc1ccc2oc(=O)c3cnn(CC(=O)N(Cc4ccco4)C4CCCCC4)c3c2c1`, the activation is 0.347%.

As for `CCOc1ccc(N2C(=O)CC(N(O)c3ccccc3)C2=O)cc1` (centres undefined), the activation was 185% (active). Regarding `Cc1ccc(S(=O)(=O)CCC(=O)OCc2ccccc2)cc1`, the activation was 0.112%. Turning to `CC1CCCCC1NC(=O)CSc1nnc(-c2ccncc2)n1CCCN(C)C` (centres undefined), the activation is -1.77%. Turning to `CCn1nc(C)c(CNC(=O)C2CCC(=O)N(Cc3cccc(F)c3)C2)c1C` (centres undefined), the activation was 0.585%. `CCN(C(=O)CSc1ncnc2sccc12)c1c(N)n(Cc2ccccc2)c(=O)[nH]c1=O`: the activation is -3.54%. On to `Cc1cccc(OCc2nnc(SCc3nc4cc(C(F)(F)F)ccc4c(=O)[nH]3)o2)c1`, for which the activation was 1.49%. With `COc1ccc(C(=O)NCC(=O)N/N=C/c2ccc([N+](=O)[O-])o2)cc1OC`, the activation was 113% (active). Regarding `COC(=O)c1sccc1NN1C(=O)c2ccccc2C1=O`, the activation is -0.357%. As for `CN(C)c1ccc(/C=N/Nc2cc(N3CCOCC3)nc(N3CCOCC3)n2)cc1`, the activation is -1.02%. As for `Cc1cc(C(=O)CCl)c(C)n1CC1COc2ccccc2O1` (centres undefined), the figure is 174% (active); as for `CC(=O)Nc1ccc(Nc2nc3c(S(=O)(=O)c4ccc(C)c(C)c4)nnn3c3ccccc23)cc1`, 0.65%. On to `S=C1SCN(CCN2CCOCC2)CN1Cc1ccccc1`, for which the activation is 129% (active). In the case of `Cc1ccc(NC(=O)C(=O)NCc2ccc(/C=N/NC(=O)c3c(C)nc4cc(C)ccn34)o2)cc1`, the activation is 4.97%.

For `O=C1CC(c2ccccc2)CC(O)=C1C=NCCN1CCOCC1` (centres undefined), the activation was -2.31%. To `COc1ccc(C(=O)N2CCC(C(=O)Nc3ccc(C)cc3)CC2)cc1` belongs -0.572%; to `NC(=O)CC[C@@H]1NC(=O)[C@@H]2CCCN2C(=O)c2cc([N+](=O)[O-])cc(F)c2NCCC[C@@H](C(N)=O)NC1=O`, -0.0942%; to `Cc1ccc(CNC(=O)COC(=O)C2CCC2)cc1`, 0.475%. In the case of `COC(=O)c1c(NC(=O)CCN2CCOCC2)sc2c1CCCC2`, the activation is 0.577%.

Consider `COc1ccc(OC)c(Nc2nc(-c3ccc(O)c(O)c3)cs2)c1`, for which the activation is 74.3% (active).

As for `O=C(CCl)Nc1cccc(CP(=O)(c2ccccc2)c2ccccc2)c1`, the activation is 60.2% (active).

`COc1ccc2c(c1OC)C(=O)OC2Nc1nc(-c2ccccc2)cs1` (centres undefined): the activation was 41.7% (active). Regarding `Nc1nc(COC(=O)CCC(=O)c2ccc(Cl)cc2)nc(Nc2ccccc2)n1`, the activation was 0.238%. Turning to `CCCC(=O)N1c2ccc(-c3csc(N)n3)cc2CC1C` (centres undefined), the activation is 4.75%. In the case of `COc1ccc(C(=O)Nc2cc(S(=O)(=O)N3CCCC3)ccc2Cl)cc1`, the activation is 0.727%.

As for `COC(=O)c1cc(CNC(=O)CC(C)c2ccccc2)ccc1OC` (centres undefined), the activation was 2.14%. For `Cn1cc(CN2CCCC(CO)C2)c(-c2ccc(Oc3ccccc3)cc2)n1` (centres undefined), the activation was -1.18%.

Take `COc1ccc(S(=O)(=O)NC(C)C(=O)N2CCCCCC2)cc1` (centres undefined): the activation is -2.32%. As for `Cc1ccc(NC(=O)c2cccs2)cc1S(=O)(=O)N(C)C`, the activation is 1.35%. Consider `Cc1nc2sc3c(c2c(=O)n1NC(=O)CCl)CCCC3`, for which the activation was 1.06%. `N#Cc1ccc(Oc2cc(C(F)(F)F)nc(-c3ccccn3)n2)cc1`: the activation is -0.253%.

On to `Cn1nccc1NC(=O)Nc1ccc(OC(F)(F)F)cc1`, for which the activation is 0.489%. For `CCOC(=O)c1cnc(Nc2nc3ccccc3o2)nc1CSC(=S)N1CCCCC1`, the activation is 152% (active). For the compound `Cc1ccc(C(C[N+](=O)[O-])c2c(C)cc3ccccn23)cc1` (centres undefined), the activation was -0.989%.

Consider `CCn1c(SCc2ccccc2)nc2cc(OC)c(OC)cc2c1=O`, for which the activation is -0.179%.
